Tests used:
[1] = Cardiotoxicity in anesthetized Beagle dog assessed as effect on cardiac contractility administered for 2 days as 45 mins iv infusion followed by compound washout and subsequent adrenaline dosing for 2 days as 10 mins iv infusion; assay type: toxicity, organism-based, Canis lupus familiaris; conditions: in vivo
[2] = Mutagenicity in Salmonella typhimurium TA98 in absence of rat S9 fraction by Ames test; assay type: toxicity; conditions: salmonella enterica subsp. enterica serovar typhimurium
How it was run: (§1)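 Ames bacterial mutagenicity test in S. typhimurium TA98 and TA100. Run with and without metabolic activation by rat S9 fraction.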

[3] = Inhibition of phospholipidosis in rat H42EC3 cells assessed as reduction in NBD-PE accumulation by SYTOX orange staining-based high content imaging analysis; assay type: cell-based
[4] = molecular target: Cytochrome P450 2C19 (Homo sapiens, UniProt P33261); assay: Inhibition of recombinant human CYP2C19 expressed in Escherichia coli using CEC as substrate by fluorescence assay; assay type: ADME
Chain of Cytochrome P450 2C19 (P33261 whole entry): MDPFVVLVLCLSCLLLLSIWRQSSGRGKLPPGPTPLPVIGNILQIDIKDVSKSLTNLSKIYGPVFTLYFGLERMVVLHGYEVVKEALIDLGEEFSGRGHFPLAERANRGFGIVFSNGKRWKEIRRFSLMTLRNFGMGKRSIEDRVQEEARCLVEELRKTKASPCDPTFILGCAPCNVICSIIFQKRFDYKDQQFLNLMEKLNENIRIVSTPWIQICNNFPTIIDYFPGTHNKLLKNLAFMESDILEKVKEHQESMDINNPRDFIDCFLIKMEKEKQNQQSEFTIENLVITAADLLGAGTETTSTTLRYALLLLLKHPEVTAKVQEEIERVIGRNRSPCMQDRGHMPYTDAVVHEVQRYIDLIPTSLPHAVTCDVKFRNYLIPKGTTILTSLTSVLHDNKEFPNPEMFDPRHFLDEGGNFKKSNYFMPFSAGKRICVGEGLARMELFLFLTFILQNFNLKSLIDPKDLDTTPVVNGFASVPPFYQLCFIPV

[5] = molecular target: T1, A-type voltage-gated potassium channel KCND3 (Homo sapiens, UniProt Q9UK17); assay: Inhibition of human Kv4.3 by Ion-work electrophysiology assay
T1 sequence (Q9UK17 whole entry): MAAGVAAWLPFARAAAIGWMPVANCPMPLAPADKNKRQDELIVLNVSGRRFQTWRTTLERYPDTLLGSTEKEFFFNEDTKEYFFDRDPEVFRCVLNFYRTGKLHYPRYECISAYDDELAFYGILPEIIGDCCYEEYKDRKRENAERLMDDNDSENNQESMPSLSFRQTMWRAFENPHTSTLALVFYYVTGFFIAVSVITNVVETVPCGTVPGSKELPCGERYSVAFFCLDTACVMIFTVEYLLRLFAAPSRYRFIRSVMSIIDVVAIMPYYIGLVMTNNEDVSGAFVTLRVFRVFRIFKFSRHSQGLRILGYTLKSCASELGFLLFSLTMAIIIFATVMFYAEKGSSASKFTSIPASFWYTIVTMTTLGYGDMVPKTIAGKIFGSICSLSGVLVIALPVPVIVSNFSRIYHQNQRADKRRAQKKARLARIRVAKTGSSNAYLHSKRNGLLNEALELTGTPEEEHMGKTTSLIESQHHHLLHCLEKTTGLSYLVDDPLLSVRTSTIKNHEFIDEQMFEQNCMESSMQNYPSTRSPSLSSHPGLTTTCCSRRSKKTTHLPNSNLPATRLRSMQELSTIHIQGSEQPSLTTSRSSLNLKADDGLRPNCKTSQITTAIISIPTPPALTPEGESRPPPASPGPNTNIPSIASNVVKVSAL

[6] = molecular target: Potassium voltage-gated channel subfamily E member 1 (Homo sapiens, UniProt P15382); assay: Inhibition of human KCNE1 by Ion-work electrophysiology assay
[7] = Half life in rat at 1 umol/kg, iv; assay type: ADME; conditions: in vivo
[8] = molecular target: Sodium channel protein type 5 subunit alpha (Homo sapiens, UniProt Q14524); assay: Inhibition of human NaV1.5 by Ion-work electrophysiology assay
Chain of Sodium channel protein type 5 subunit alpha (Q14524 whole entry): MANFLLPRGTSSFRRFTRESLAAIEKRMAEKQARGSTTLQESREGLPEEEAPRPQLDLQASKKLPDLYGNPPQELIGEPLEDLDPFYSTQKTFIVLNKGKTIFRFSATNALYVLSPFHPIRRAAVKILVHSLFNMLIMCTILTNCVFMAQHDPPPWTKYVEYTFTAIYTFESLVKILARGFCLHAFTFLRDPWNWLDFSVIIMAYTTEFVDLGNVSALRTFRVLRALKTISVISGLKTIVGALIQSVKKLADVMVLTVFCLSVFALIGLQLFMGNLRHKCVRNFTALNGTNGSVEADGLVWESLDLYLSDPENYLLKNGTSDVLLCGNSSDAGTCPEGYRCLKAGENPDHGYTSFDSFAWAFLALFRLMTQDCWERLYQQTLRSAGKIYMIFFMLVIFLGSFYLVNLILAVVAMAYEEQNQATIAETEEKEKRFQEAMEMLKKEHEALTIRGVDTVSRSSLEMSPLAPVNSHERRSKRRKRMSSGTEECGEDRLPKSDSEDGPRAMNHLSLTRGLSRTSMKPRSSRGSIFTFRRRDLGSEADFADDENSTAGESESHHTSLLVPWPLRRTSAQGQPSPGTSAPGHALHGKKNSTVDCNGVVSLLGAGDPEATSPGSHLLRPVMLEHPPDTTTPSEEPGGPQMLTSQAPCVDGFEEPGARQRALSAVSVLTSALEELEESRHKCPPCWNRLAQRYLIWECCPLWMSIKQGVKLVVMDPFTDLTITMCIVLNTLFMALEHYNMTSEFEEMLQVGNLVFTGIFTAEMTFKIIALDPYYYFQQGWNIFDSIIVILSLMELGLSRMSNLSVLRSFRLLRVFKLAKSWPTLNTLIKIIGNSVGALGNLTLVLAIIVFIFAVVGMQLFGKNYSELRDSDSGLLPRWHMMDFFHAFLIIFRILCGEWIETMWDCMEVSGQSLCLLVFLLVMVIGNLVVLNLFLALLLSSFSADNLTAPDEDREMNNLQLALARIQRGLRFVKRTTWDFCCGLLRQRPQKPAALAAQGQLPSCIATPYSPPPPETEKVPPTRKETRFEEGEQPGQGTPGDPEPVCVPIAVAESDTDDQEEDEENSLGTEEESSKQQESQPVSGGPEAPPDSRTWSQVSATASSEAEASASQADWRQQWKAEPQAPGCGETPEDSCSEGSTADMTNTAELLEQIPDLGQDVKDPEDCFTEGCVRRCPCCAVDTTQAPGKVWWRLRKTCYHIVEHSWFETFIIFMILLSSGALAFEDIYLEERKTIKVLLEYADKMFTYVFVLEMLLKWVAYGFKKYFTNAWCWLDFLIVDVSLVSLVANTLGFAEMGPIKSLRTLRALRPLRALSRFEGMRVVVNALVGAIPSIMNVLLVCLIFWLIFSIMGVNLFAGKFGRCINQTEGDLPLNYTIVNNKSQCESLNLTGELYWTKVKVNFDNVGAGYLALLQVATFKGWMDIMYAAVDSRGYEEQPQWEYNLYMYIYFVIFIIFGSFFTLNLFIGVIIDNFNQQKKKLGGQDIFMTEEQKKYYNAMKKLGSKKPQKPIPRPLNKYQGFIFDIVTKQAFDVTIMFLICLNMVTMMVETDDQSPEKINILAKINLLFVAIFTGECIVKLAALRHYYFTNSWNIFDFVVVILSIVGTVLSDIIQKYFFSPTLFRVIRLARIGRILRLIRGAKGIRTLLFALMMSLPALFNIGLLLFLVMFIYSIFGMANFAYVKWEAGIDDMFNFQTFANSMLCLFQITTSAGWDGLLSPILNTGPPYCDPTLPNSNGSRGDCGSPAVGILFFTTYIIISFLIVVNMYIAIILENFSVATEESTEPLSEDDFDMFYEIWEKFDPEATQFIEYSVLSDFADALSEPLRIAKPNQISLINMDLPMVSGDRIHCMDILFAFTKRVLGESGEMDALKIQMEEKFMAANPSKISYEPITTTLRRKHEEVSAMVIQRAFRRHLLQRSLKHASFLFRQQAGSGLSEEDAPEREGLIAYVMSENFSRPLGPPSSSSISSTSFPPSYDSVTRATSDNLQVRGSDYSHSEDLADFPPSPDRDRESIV

[9] = molecular target: Cytochrome P450 3A4 (Homo sapiens, UniProt P08684); assay: Inhibition of recombinant human CYP3A4 expressed in Escherichia coli using BFC as substrate by fluorescence assay; assay type: ADME
Chain of Cytochrome P450 3A4 (P08684 whole entry, the tested form may be a part): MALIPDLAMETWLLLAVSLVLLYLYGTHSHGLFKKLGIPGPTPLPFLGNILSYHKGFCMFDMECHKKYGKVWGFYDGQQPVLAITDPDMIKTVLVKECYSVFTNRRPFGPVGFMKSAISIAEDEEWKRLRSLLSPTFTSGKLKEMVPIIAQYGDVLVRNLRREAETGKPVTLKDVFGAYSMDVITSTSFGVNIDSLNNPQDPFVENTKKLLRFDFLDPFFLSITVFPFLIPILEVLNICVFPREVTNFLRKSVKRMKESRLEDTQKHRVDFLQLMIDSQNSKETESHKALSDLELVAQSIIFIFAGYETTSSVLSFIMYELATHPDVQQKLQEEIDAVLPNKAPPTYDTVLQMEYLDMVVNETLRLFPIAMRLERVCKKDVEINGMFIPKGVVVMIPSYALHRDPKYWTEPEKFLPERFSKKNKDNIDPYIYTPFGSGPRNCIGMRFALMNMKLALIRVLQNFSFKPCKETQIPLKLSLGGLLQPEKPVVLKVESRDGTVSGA

[10] = Cardiotoxicity in anesthetized Beagle dog assessed as effect on heart rate administered for 2 days as 45 mins iv infusion followed by compound washout and subsequent adrenaline dosing for 2 days as 10 mins iv infusion; assay type: toxicity, organism-based, Canis lupus familiaris; conditions: in vivo
[11] = molecular target: Voltage-gated inwardly rectifying potassium channel KCNH2 (Homo sapiens, UniProt Q12809); assay: Inhibition of human ERG by Ion-work assay
Chain of Voltage-gated inwardly rectifying potassium channel KCNH2 (Q12809 whole entry): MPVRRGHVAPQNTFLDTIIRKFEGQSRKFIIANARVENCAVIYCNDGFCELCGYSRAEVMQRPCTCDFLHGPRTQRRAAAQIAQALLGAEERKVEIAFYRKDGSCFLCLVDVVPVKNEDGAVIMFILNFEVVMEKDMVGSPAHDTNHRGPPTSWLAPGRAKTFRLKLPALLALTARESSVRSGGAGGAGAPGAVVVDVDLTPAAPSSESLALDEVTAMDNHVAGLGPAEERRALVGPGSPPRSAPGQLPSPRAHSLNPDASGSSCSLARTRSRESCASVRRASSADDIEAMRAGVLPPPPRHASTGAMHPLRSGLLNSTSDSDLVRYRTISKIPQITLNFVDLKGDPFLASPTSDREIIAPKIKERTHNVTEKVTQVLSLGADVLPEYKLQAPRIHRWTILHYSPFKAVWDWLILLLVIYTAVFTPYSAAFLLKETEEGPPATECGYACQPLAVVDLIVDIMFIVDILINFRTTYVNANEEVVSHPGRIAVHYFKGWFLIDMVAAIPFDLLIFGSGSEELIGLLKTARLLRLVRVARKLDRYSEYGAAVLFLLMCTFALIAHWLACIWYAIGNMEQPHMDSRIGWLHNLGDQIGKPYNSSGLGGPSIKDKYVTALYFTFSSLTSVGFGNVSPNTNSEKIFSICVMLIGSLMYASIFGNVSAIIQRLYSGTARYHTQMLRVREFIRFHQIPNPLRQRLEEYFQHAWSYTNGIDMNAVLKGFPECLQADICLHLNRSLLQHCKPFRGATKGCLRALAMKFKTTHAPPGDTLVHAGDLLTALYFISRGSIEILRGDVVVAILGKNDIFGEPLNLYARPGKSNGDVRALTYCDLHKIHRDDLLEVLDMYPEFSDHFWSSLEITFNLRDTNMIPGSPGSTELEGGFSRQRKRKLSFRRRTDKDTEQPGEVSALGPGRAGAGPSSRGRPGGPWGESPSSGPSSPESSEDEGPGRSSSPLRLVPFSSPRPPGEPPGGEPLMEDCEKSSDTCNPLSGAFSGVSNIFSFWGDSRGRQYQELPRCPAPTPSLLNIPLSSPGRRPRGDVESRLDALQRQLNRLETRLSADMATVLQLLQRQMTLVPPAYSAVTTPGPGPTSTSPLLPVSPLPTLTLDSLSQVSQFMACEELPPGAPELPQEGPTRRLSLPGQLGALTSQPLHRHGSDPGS

[12] = molecular target: Solute carrier organic anion transporter family member 1B1 (Homo sapiens, UniProt Q9Y6L6); assay: […] at recombinant human OATP1B1 expressed in HEK293 cells assessed as reduction in pivastatin uptake; assay type: ADME, cell-based
[13] = Protein binding in Sprague-Dawley rat plasma assessed as unbound fraction by equilibrium dialysis method; assay type: ADME, cell-free
[14] = Mutagenicity in Salmonella typhimurium TA98 in presence of rat S9 fraction by Ames test; assay type: toxicity, subcellular; conditions: salmonella enterica subsp. enterica serovar typhimurium; how it was run: as §1
[15] = Octanol-phosphate buffer partition co-efficient, log D of the compound at pH 7.4 after 2 hrs by LC-MS/MS-based shake flask method; assay type: physicochemical
How it was run: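 Distribution between octanol and water at pH 7.4.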

[16] = molecular target: T2, Cytochrome P450 2C8 (Homo sapiens, UniProt P10632); assay: Inhibition of recombinant human CYP2C8 expressed in Escherichia coli using luciferin-ME as substrate by fluorescence assay; assay type: ADME
T2 sequence (P10632 whole entry): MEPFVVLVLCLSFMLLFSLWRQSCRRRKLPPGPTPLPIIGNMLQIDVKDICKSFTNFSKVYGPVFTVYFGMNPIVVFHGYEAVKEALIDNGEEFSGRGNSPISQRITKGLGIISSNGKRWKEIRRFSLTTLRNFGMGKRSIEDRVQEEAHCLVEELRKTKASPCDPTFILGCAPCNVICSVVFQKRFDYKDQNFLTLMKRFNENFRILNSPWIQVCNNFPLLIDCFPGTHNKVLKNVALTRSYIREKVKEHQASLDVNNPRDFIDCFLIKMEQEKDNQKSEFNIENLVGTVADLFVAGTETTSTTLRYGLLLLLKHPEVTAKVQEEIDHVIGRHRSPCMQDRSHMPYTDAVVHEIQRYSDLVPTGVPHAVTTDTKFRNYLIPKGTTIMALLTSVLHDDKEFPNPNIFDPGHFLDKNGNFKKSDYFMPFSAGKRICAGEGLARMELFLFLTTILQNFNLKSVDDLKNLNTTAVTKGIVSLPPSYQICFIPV

[17] = molecular target: T3, Cytochrome P450 1A2 (Homo sapiens, UniProt P05177); assay: Inhibition of recombinant human CYP1A2 expressed in Escherichia coli using CEC as substrate by fluorescence assay; assay type: ADME
T3 sequence (P05177 whole entry): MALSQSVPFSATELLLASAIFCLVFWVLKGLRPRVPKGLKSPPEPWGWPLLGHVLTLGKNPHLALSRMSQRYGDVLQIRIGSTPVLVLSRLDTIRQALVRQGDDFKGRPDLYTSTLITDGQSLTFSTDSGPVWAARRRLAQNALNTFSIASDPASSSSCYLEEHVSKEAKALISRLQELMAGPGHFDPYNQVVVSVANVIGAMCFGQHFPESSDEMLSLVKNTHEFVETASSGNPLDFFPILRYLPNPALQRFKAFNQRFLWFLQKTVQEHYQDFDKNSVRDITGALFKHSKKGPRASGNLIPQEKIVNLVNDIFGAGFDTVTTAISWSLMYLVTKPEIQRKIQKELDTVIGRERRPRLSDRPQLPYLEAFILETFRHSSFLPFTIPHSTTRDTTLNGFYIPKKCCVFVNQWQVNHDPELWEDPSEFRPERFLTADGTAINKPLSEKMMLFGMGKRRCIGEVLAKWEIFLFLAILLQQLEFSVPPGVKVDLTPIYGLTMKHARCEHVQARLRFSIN

[18] = molecular target: Potassium/sodium hyperpolarization-activated cyclic nucleotide-gated channel 4 (Homo sapiens, UniProt Q9Y3Q4); assay: Inhibition of human HCN4 by Ion-work electrophysiology assay
[19] = molecular target: Potassium voltage-gated channel subfamily A member 5 (Homo sapiens, UniProt P22460); assay: Inhibition of human Kv1.5 by Ion-work electrophysiology assay
Chain of Potassium voltage-gated channel subfamily A member 5 (P22460 whole entry): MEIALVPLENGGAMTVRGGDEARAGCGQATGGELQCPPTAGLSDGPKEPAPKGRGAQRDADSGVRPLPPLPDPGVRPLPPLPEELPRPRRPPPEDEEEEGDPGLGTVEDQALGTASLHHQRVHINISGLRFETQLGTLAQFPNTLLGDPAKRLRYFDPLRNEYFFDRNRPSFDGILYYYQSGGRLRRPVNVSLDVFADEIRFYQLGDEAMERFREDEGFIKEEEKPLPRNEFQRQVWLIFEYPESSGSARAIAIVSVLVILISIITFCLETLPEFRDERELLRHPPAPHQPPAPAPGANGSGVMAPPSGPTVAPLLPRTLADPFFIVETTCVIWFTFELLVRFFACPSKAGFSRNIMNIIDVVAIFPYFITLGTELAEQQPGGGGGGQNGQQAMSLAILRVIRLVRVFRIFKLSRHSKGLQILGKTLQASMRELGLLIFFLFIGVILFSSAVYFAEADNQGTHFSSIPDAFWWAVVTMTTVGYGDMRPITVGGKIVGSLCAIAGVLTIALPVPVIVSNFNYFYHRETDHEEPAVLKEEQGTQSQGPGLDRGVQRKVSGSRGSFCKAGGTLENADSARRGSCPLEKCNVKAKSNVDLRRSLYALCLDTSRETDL

[20] = Toxicity in conscious telemetered Beagle dog assessed as vomiting; design: species or system Canis lupus familiaris; conditions: in vivo
[21] = Volume of distribution at steady state in Beagle dog at 2 umol/kg, iv; assay type: ADME, Canis lupus familiaris; conditions: in vivo, read-out: Vdss

| IC50 [4] [µM] | IC50 [5] [µM] | IC50 [6] [µM] | half-life [7] [h] | IC50 [9] [µM] | IC50 [12] [µM] | fraction unbound [13] | logD at 2 h [15] | IC50 [16] [µM] | IC50 [17] [µM] | IC50 [18] [µM] | IC50 [19] [µM] | Compound | Activity [1] | Activity [2] | inhibition (INH) [3] | IC50 [8] [µM] | Activity [10] | IC50 [11] [µM] | Activity [14] | Activity [20] | also measured |
| --- | --- | --- | --- | --- | --- | --- | --- | --- | --- | --- | --- | --- | --- | --- | --- | --- | --- | --- | --- | --- | --- |
| > 20 | > 33 | > 33 | 4.7 | > 20 | 1.4 | < 0.0004 | 3.3 | > 20 | > 20 |  |  | Cc1cc(-c2ccc(C(=O)[C@@H]3CCCC[C@H]3C(=O)Nc3cnn(C)c3C(=O)NOC(C)(C)C)cc2)[nH]n1 | Toxic | Non-Toxic | Non-Toxic | > 33 | Toxic | > 33 | Non-Toxic |  |  |
| > 20 | > 33 | > 33 | 0.45 | > 20 |  | 0.024 | 2.9 | > 20 | > 20 | > 32 | > 32 | Cc1cc(-c2ccc(C(=O)[C@@H]3CCCC[C@H]3C(=O)Nc3cnn4c3C(=O)NCC4)cc2)[nH]n1 | Non-Toxic | Non-Toxic | Non-Toxic | > 33 | Non-Toxic | > 33 | Non-Toxic | Non-Toxic | Vd [21]: 1.1 L/kg |
| > 20 | > 33 | > 33 |  | > 20 | 2.5 | 0.014 | 3.4 | > 20 | > 20 | > 32 | > 32 | Cc1cc(-c2ccc(C(=O)[C@@H]3CCCC[C@H]3C(=O)Nc3cnn(C)c3S(N)(=O)=O)cc2)[nH]n1 | Non-Toxic | Non-Toxic | Non-Toxic | > 33 | Non-Toxic | > 33 | Non-Toxic | Toxic | Vd [21]: 1.3 L/kg |

— ChEMBL document CHEMBL4393654, “Discovery and Early Clinical Development of an Inhibitor of 5-Lipoxygenase Activating Protein (AZD5718) for Treatment of Coronary Artery Disease” (J Med Chem, 2019)
